According to ChEMBL document CHEMBL1629704, “Inhibition of dengue virus by an ester prodrug of an adenosine analog” (Antimicrob Agents Chemother, 2010):
Calls of active or inactive are those of the source. The rule behind the calls is not given here.

Experiments:
Yellow fever virus [1] = assay: Antiviral activity against Yellow fever virus 17D infected in african green monkey Vero cells at 12.5 uM after 48 hrs by plaque assay; type: functional
dengue virus type 2 [2] = assay: Antiviral activity against Dengue virus 2 NGC infected in african green monkey Vero cells at 12.5 uM after 48 hrs by plaque assay; type: functional
In short: (§1)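 Titer reduction: Vero cells (4 × 10^5/well) infected 24 h after seeding at MOI 0.1 and treated immediately with compound. Culture medium was collected 48 h postinfection and titered by plaque assay; n = 3, mean ± SD.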

dengue virus type 1 = assay: Antiviral activity against Dengue virus 1 MY10245 infected in human A549 cells by CFI assay; type: functional, organism-based
In short: (§2)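 CFI assay: A549 cells seeded 2 × 10^4/well, infected next day (MOI 0.3 for DENV-2) with compound-virus mixture for 1 h, then refed with compound-containing medium. On day 2 cells were methanol-fixed at 4°C and intracellular E protein detected by ELISA (4G2 primary, HRP anti-mouse secondary). EC50 is the average of two independent experiments.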

Rattus norvegicus [3] = assay: AUC (0 to infinity) in Wistar rat assessed as NITD449 level at 84.1 mg/kg, po by LC-MS-MS analysis; type: ADME, organism-based, Plasma; set-up: time infinity, dose 84.1 mg/kg, route oral; settings: in vivo
In short: (§3)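 Fasted female Wistar rats were dosed orally with the prodrug in 20% solutol HS15, 30% PEG 300, 50% 100 mM citrate pH 3. Groups of three were serially bled 0.17–48 h. Plasma parent levels came from LC-MS-MS (MRM, LLOQ 9.2 ng/ml) and noncompartmental modeling. F used dose-corrected AUC versus parent i.v. at 5.9 mg/kg.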

Mus musculus [4] = assay: Oral bioavailability in CD-1 mouse assessed as NITD449 level at 24.2 mg/kg by LC-MS-MS analysis; type: ADME, organism-based; settings: in vivo
In short: (§4)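 Female CD-1 mice given the prodrug orally, formulated in 10% ethanol, 30% PEG 400, 60% D5W. Blood from three animals at 0.08, 0.25, 0.5, 1, 2, 4, 8, 16, 24 h; heparinized plasma extracted with acetonitrile-methanol-acetic acid. Parent nucleoside was quantified by LC-MS-MS (MRM, LLOQ 9.2 ng/ml) and noncompartmental analysis was run. F = dose-corrected AUC p.o./AUC i.v., with i.v. parent at 5 mg/kg.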

dengue virus type 2 [5] = assay: Antiviral activity against Dengue virus-2 NGC infected in hamsters BHK21 cells assessed as inhibition of viral RNA synthesis at 3 uM after 24 to 40 hrs of infection by luciferase assay; type: functional, organism-based; settings: BHK-21
In short: (§5)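 DENV-2 luciferase replicon (structural genes deleted) RNA was electroporated into BHK-21 cells, then cells were immediately incubated with compound. Luciferase was read at time points. Signals at 2–4 h p.t. reflect input translation and at 24–40 h p.t. reflect RNA synthesis; n = 3, mean ± SD.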

dengue virus type 2 [6] = assay: Antiviral activity against Dengue virus-2 NGC infected in hamsters BHK21 cells assessed as inhibition of viral RNA synthesis at 3 uM after 2 to 4 hrs of infection by luciferase assay; type: functional, organism-based; settings: BHK-21
dengue virus type 2 [7] = assay: Antiviral activity against Dengue virus 2 NGC infected in african green monkey Vero cells after 48 hrs by plaque assay; type: functional, organism-based; in short: as §1
dengue virus type 2 [8] = assay: Antiviral activity against Dengue virus-2 NGC infected in hamsters BHK21 cells assessed as inhibition of viral RNA synthesis at 1 uM after 2 to 4 hrs of infection by luciferase assay; type: functional, organism-based; settings: BHK-21
dengue virus type 2 [9] = assay: Antiviral activity against Dengue virus 2 NGC infected in human A549 cells after 2 days by CFI assay in presence of 2 mg/ml alpha-1-acid glycoprotein; type: functional, organism-based; settings: A549, 48 h
In short: (§6)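 Modified CFI: A549 cells infected with DENV-2 New Guinea C (MOI 0.3) for 1 h without compound. Inoculum then replaced with medium containing compound dilutions plus the stated HSA and/or AGP. On day 2, cells methanol-fixed and intracellular E protein detected by ELISA (4G2 primary, HRP anti-mouse secondary); EC50 derived.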

Rattus norvegicus [10] = assay: Oral bioavailability in Wistar rat assessed as NITD449 level at 84.1 mg/kg by LC-MS-MS analysis; type: ADME, organism-based; settings: in vivo; in short: as §3
dengue virus type 2 [11] = assay: Antiviral activity against Dengue virus 2 TSV01 infected in AG129 mouse assessed as reduced viremia by 25 mg/kg, po BID for 3 days measured on day 4 by plaque assay; type: functional
In short: (§7)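 AG129 mice (lacking IFN-α/β and IFN-γ receptors) were inoculated i.p. with 2 × 10^6 PFU DENV-2 in 0.4 ml. Immediately afterwards, 0.2 ml compound in ethanol-PEG-D5W (10:30:60) was given by oral gavage twice daily for 3 days. Day-4 blood viremia was measured by plaque assay; 6 or 8 mice per group.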

Chikungunya virus = assay: Antiviral activity against Chikungunya virus infected in african green monkey Vero cells after 22 hrs by plaque assay; type: functional, cell-based
dengue virus type 2 [12] = assay: Antiviral activity against Dengue virus 2 NGC infected in human A549 cells after 2 days by CFI assay in presence of 40 mg/ml human serum albumin and 2 mg/ml alpha-1-acid glycoprotein; type: functional, organism-based; settings: A549, 48 h; in short: as §6
dengue virus type 2 [13] = assay: Antiviral activity against Dengue virus 2 MY10340 infected in human A549 cells by CFI assay; type: functional, organism-based; in short: as §2
dengue virus type 2 [14] = assay: Antiviral activity against Dengue virus 2 NGC infected in human PBMC cells by plaque assay; type: functional, organism-based
Rattus norvegicus [15] = assay: Cmax in Wistar rat assessed as NITD449 level at 26.5 mg/kg, po by LC-MS-MS analysis; type: ADME, organism-based; set-up: dose 26.5 mg/kg, route oral; settings: in vivo
In short: (§8)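 Female Wistar rats, fasted overnight until 4 h postdose, given the prodrug orally in 10% ethanol, 30% PEG 400, 60% D5W. Serial blood from groups of three at 0.17–48 h. Parent nucleoside in plasma was measured by LC-MS-MS (LLOQ 9.2 ng/ml) with noncompartmental analysis. F was corrected for dose against parent i.v. at 5.9 mg/kg.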

Rattus norvegicus [16] = assay: Tmax in Wistar rat assessed as NITD449 level at 26.5 mg/kg, po by LC-MS-MS analysis; type: ADME, organism-based; set-up: dose 26.5 mg/kg, route oral; settings: in vivo; in short: as §8
Mus musculus [17] = assay: AUC (0 to infinity) in CD-1 mouse assessed as NITD449 level at 24.2 mg/kg, po by LC-MS-MS analysis; type: ADME, organism-based, Plasma; set-up: dose 24.2 mg/kg, route oral, time infinity; settings: in vivo; in short: as §4
Rattus norvegicus [18] = assay: Toxicity in Wistar rat at 10 mg/kg/day, po for 2 weeks; type: organism-based; set-up: route oral; settings: in vivo, 336 h
In short: (§9)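 Male Wistar rats, 10 weeks old, dosed orally daily for 2 weeks; five per dose group. Clinical signs, body weight and mortality were monitored.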

Rattus norvegicus [19] = assay: Tmax in Wistar rat assessed as NITD449 level at 84.1 mg/kg, po by LC-MS-MS analysis; type: ADME, organism-based; set-up: dose 84.1 mg/kg, route oral; settings: in vivo; in short: as §3
Mus musculus [20] = assay: Cmax in CD-1 mouse assessed as NITD449 level at 24.2 mg/kg, po by LC-MS-MS analysis; type: ADME, organism-based; set-up: dose 24.2 mg/kg, route oral; settings: in vivo; in short: as §4
Yellow fever virus [21] = assay: Antiviral activity against Yellow fever virus 17D infected in african green monkey Vero cells after 48 hrs by plaque assay; type: functional, cell-based
dengue virus type 2 [22] = assay: Antiviral activity against Dengue virus 2 TSV01 infected in AG129 mouse assessed as reduced viremia by 3 mg/kg, po BID for 3 days measured on day 4 by plaque assay; type: functional; in short: as §7
West Nile virus = assay: Antiviral activity against West Nile virus infected in african green monkey Vero cells assessed as inhibition of RNA replication after 24 hrs by luciferase assay; type: functional, organism-based
In short: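 Vero cells infected at MOI about 0.1 with WNV replicon-packaged virus-like particles carrying luciferase, then treated with compound. Luciferase was read 24 h postinfection, relative to mock-treated cells set at 100%; n = 3.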

dengue virus type 3 = assay: Antiviral activity against Dengue virus 3 MY22366 infected in human A549 cells by CFI assay; type: functional, organism-based; in short: as §2
Rattus norvegicus [23] = assay: Oral bioavailability in Wistar rat assessed as NITD449 level at 26.5 mg/kg by LC-MS-MS analysis; type: ADME, organism-based; settings: in vivo; in short: as §8
Mus musculus [24] = assay: Tmax in CD-1 mouse assessed as NITD449 level at 24.2 mg/kg, po by LC-MS-MS analysis; type: ADME, organism-based; set-up: dose 24.2 mg/kg, route oral; settings: in vivo; in short: as §4
dengue virus type 4 = assay: Antiviral activity against Dengue virus 4 MY22713 infected in human A549 cells by CFI assay; type: functional, organism-based; in short: as §2
dengue virus type 2 [25] = assay: Antiviral activity against Dengue virus 2 NGC infected in human A549 cells after 2 days by CFI assay in presence of 40 mg/ml human serum albumin; type: functional, organism-based; settings: A549, 48 h; in short: as §6
Rattus norvegicus [26] = assay: Toxicity in Wistar rat at 75 mg/kg/day, po for 2 weeks; type: organism-based; set-up: route oral; settings: in vivo, 336 h; in short: as §9
dengue virus type 2 [27] = assay: Antiviral activity against Dengue virus 2 TSV01 infected in AG129 mouse assessed as reduced viremia by 10 mg/kg, po BID for 3 days measured on day 4 by plaque assay; type: functional; in short: as §7
Rattus norvegicus [28] = assay: AUC (0 to infinity) in Wistar rat assessed as NITD449 level at 26.5 mg/kg, po by LC-MS-MS analysis; type: ADME, organism-based, Plasma; set-up: time infinity, dose 26.5 mg/kg, route oral; settings: in vivo; in short: as §8
Rattus norvegicus [29] = assay: Toxicity in Wistar rat at 30 mg/kg/day, po for 2 weeks; type: organism-based; set-up: route oral; settings: in vivo, 336 h; in short: as §9
Hepatitis C virus = assay: Antiviral activity against HCV subtype 1b infected in human Huh-7 cells after 48 hrs by luciferase assay; type: functional, organism-based; settings: Hepacivirus hominis, genotype 1b
In short: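 Huh-7 cells bearing a luciferase-reporting HCV genotype 1b replicon were incubated with compound. Luciferase was read at 48 h posttreatment and efficacy estimated from signal reduction; n = 3.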

dengue virus type 2 [30] = assay: Antiviral activity against Dengue virus-2 NGC infected in hamsters BHK21 cells assessed as inhibition of viral RNA synthesis at 1 uM after 24 to 40 hrs of infection by luciferase assay; type: functional, organism-based; settings: BHK-21; in short: as §5
Rattus norvegicus [31] = assay: Cmax in Wistar rat assessed as NITD449 level at 84.1 mg/kg, po by LC-MS-MS analysis; type: ADME, organism-based; set-up: dose 84.1 mg/kg, route oral; settings: in vivo; in short: as §3
dengue virus type 2 [32] = assay: Antiviral activity against Dengue virus 2 NGC infected in human A549 cells by CFI assay; type: functional, organism-based; in short: as §2

C#C[C@@]1(O)[C@H](OC(=O)C(C)C)[C@@H](COC(=O)C(C)C)O[C@H]1n1cc(C(N)=O)c2c(N)ncnc21
fold change (FC) (Yellow fever virus [1]): 100
fold change (FC) (dengue virus type 2 [2]): 1000
EC50 (dengue virus type 1): 540 nM
AUC (Rattus norvegicus [3]): 33.5 µM·h
F (Mus musculus [4]): 32%
Activity (dengue virus type 2 [5]): Active
Activity (dengue virus type 2 [6]): Active
Activity (dengue virus type 2 [7]): Active
Activity (dengue virus type 2 [8]): Active
EC50 (dengue virus type 2 [9]): 760 nM
F (Rattus norvegicus [10]): 10%
fold change (FC) (dengue virus type 2 [11]): 30
Activity (Chikungunya virus): Active
EC50 (dengue virus type 2 [12]): 850 nM
EC50 (dengue virus type 2 [13]): 570 nM
EC50 (dengue virus type 2 [14]): 100 nM
Cmax (Rattus norvegicus [15]): 3.65 µM
Tmax (Rattus norvegicus [16]): 30 min
AUC (Mus musculus [17]): 12.6 µM·h
Activity (Rattus norvegicus [18]): Non-toxic
Tmax (Rattus norvegicus [19]): 30 min
Cmax (Mus musculus [20]): 6.01 µM
Activity (Yellow fever virus [21]): Active
fold change (FC) (dengue virus type 2 [22]): 2.7
Activity (West Nile virus): Active
EC50 (dengue virus type 3): 540 nM
F (Rattus norvegicus [23]): 13%
Tmax (Mus musculus [24]): 4.8 min
EC50 (dengue virus type 4): 710 nM
EC50 (dengue virus type 2 [25]): 790 nM
Activity (Rattus norvegicus [26]): Toxic
fold change (FC) (dengue virus type 2 [27]): 4.4
AUC (Rattus norvegicus [28]): 13.7 µM·h
Activity (Rattus norvegicus [29]): Toxic
Activity (Hepatitis C virus): Active
Activity (dengue virus type 2 [30]): Active
Cmax (Rattus norvegicus [31]): 14.2 µM
EC50 (dengue virus type 2 [32]): 690 nM
